From ChEMBL document CHEMBL1799996, “Novel C8-linked pyrrolobenzodiazepine (PBD)-heterocycle conjugates that recognize DNA sequences containing an inverted CCAAT box” (2011)

How the values were obtained:
Nucleic Acid [1] = test: Binding affinity to calf thymus DNA assessed as change in melting temperature at 5 uM at pH 7 after 4 hrs by thermal denaturation assay; format: nucleic-acid assay; conditions: Bos taurus
[2] = Cytotoxicity against human NCI60 cells; format: functional
Outline: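 NCI 60-cell-line panel. GI50, TGI and LC50 (50% growth inhibition, total growth inhibition and 50% lethality) are given as the mean across all 60 lines.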

Nucleic Acid [3] = test: Binding affinity to ICB2 site of human topoisomerase 2alpha promoter after 17 hrs by DNase 1 footprinting assay; format: nucleic-acid assay
Outline: (§1)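 Reported value is the lowest conjugate concentration that gives a measurable footprint at the respective inverted CCAAT site.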

Nucleic Acid [4] = test: Binding affinity to ICB1 site of human topoisomerase 2alpha promoter after 17 hrs by DNase 1 footprinting assay; format: nucleic-acid assay; outline: as §1
Nucleic Acid [5] = test: Binding affinity to calf thymus DNA assessed as change in melting temperature at 5 uM at pH 7 after 18 hrs by thermal denaturation assay; format: nucleic-acid assay; conditions: Bos taurus

Row | SMILES | ΔTm (Nucleic Acid [1]) [°C] | GI50 [2] [µM] | LC50 (50% lethal concentration) [2] [µM] | TGI [2] [µM] | Activity (Nucleic Acid [3]) [µM] | Activity (Nucleic Acid [4]) [µM] | ΔTm (Nucleic Acid [5]) [°C]
1 | COC(=O)c1cc(NC(=O)c2cc(NC(=O)CCCOc3cc4c(cc3OC)C(=O)N3CCC[C@H]3C=N4)cn2C)cn1C | 14.5 | 0.011 | 10 | 0.12 | 1 | 1 | 15.1
2 | COC(=O)CCCOc1cc2c(cc1OC)C(=O)N1CCC[C@H]1C=N2 | 0.3 | 1.74 | 46.8 | 11.8 |  |  | 0.4
